Data taken from ChEMBL document CHEMBL1156266, “Antisense oligonucleotides containing conformationally constrained 2',4'-(N-methoxy)aminomethylene and 2',4'-aminooxymethylene and 2'-O,4'-C-aminomethylene bridged nucleoside analogues show improved potency in animal models” (J Med Chem, 2010).
The source made the active and inactive calls. The calls are words filed in the database; no cut-off is given here.

Columns and labels:
Nucleic Acid = assay: Binding affinity to mouse PTEN mRNA assessed as melting temperature at 4 uM by thermal denaturation assay; format: nucleic-acid assay
Outline: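 Duplex with complementary length-matched RNA; UV absorbance versus temperature curves in 100 mM Na+, 10 mM phosphate, 0.1 mM EDTA, 4 μM each strand. Tm is the average of two experiments.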

Mus musculus [1] = assay: Hepatotoxicity in BALB/c mouse assessed as liver ALT level at 0.5 to 14.8 mg/kg, ip administered twice a week for 3 weeks measured after 72 hrs of last dose; format: toxicity, organism-based; parameters: dose 0.5-14.8 mg/kg, route intraperitoneal; settings: in vivo
Outline: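 Male 6-week-old Balb/c mice dosed ip in PBS twice weekly for 3 weeks: 0.7–23 mg/kg (four levels) or 0.5–14.6/14.8 mg/kg. Killed 72 h after final dose. Plasma from cardiac-puncture blood, ALT on clinical bioanalyzer. Errors are SD.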

Mus musculus [2] = assay: Toxicity in BALB/c mouse assessed as effect on liver weight at 0.5 to 14.8 mg/kg, ip administered twice a week for 3 weeks measured after 72 hrs of last dose; format: organism-based; parameters: dose 0.5-14.8 mg/kg, route intraperitoneal; settings: in vivo
Outline: (§1)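 Male Balb/c mice, ip ASO in PBS twice weekly for 3 weeks at four dose levels. Body weight recorded before each dose. Killed 3 days after last dose. Organ weights normalized to body weight, expressed relative to the saline-treated group.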

Mus musculus [3] = assay: Toxicity in BALB/c mouse assessed as effect on kidney weight at 0.5 to 14.8 mg/kg, ip administered twice a week for 3 weeks measured after 72 hrs of last dose; format: organism-based; parameters: dose 0.5-14.8 mg/kg, route intraperitoneal; settings: in vivo; outline: as §1
Mus musculus [4] = assay: Toxicity in BALB/c mouse assessed as effect on body weight at 0.5 to 14.8 mg/kg, ip administered twice a week for 3 weeks measured after 72 hrs of last dose; format: organism-based; parameters: dose 0.5-14.8 mg/kg, route intraperitoneal; settings: in vivo; outline: as §1
Mus musculus [5] = assay: Reduction in PTEN mRNA expression in ip dosed BALB/c mouse liver administered twice a week for 3 weeks measured after 72 hrs of last dose by RT-PCR analysis; format: functional
Outline: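 Male Balb/c mice, 6-week-old, ASO in PBS ip twice weekly for 3 weeks, four dose levels. Killed 72 h after last dose. Liver homogenized in guanidine isothiocyanate buffer, RNA column-purified. PTEN RNA by fluorescence qRT-PCR, normalized to cyclophilin A. Errors are SD.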

[6] = Reduction in PTEN mRNA expression in mouse bEND.3 cells after 24 hrs by qRT-PCR analysis; format: functional, cell-based; settings: for IC50: BEND3, 24 h
Outline: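 bEnd.3 cells in DMEM/10% FBS, seeded at 1 × 10^4 cells/well the day before. Transfected 4 h at 37 °C with Lipofectin 3 μg/mL in OptiMEM, eight 1:2 dilutions (40 nM to 312.5 pM), then refed with complete medium for 24 h. PTEN RNA by qRT-PCR, normalized to cyclophilin A, as % untreated control. Triplicate plates. IC50 from sigmoidal fit, top 100%, bottom 0%.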

Mus musculus [7] = assay: Toxicity in BALB/c mouse assessed as increase in spleen weight at 0.5 to 14.8 mg/kg, ip administered twice a week for 3 weeks measured after 72 hrs of last dose; format: organism-based; parameters: dose 0.5-14.8 mg/kg, route intraperitoneal; settings: in vivo; outline: as §1
Mus musculus [8] = assay: Reduction in PTEN mRNA expression in BALB/c mouse liver at 37 mg/kg, ip administered once a week for 3 weeks measured after 72 hrs of last dose by RT-PCR analysis; format: functional, organism-based; parameters: dose 37 mg/kg

Row | SMILES | Tm (Nucleic Acid) [°C] | Activity (Mus musculus [1]) | Activity (Mus musculus [2]) | Activity (Mus musculus [3]) | Activity (Mus musculus [4]) | Activity (Mus musculus [5]) | ED50 (Mus musculus [5]) [mg/kg] | Activity [6] | IC50 [6] [nM] | Activity (Mus musculus [7]) | Activity (Mus musculus [8])
1 | Cc1cn([C@H]2C[C@H](OP(O)(=S)OC[C@H]3O[C@@H](n4cnc5c(=O)[nH]c(N)nc54)[C@H](O)[C@@H]3OP(O)(=S)OC[C@H]3O[C@@H](n4cnc5c(=O)[nH]c(N)nc54)[C@H](O)[C@@H]3OP(O)(=S)OC[C@H]3O[C@@H](n4ccc(N)nc4=O)[C@H](O)[C@@H]3OP(O)(=S)OC[C@H]3O[C@@H](n4ccc(N)nc4=O)[C@H](O)[C@@H]3OP(O)(=S)OC[C@H]3O[C@@H](n4cc(C)c(=O)[nH]c4=O)C[C@@H]3O)[C@@H](COP(O)(=S)O[C@H]3[C@@H](O)[C@H](n4ccc(N)nc4=O)O[C@@H]3COP(O)(=S)O[C@H]3[C@@H](O)[C@H](n4cnc5c(N)ncnc54)O[C@@H]3COP(O)(=S)O[C@H]3[C@@H](O)[C@H](n4ccc(N)nc4=O)O[C@@H]3COP(O)(=S)O[C@H]3[C@@H](O)[C@H](n4cnc5c(=O)[nH]c(N)nc54)O[C@@H]3COP(O)(=S)O[C@H]3[C@@H](O)[C@H](n4cnc5c(N)ncnc54)O[C@@H]3COP(O)(=S)O[C@H]3C[C@H](n4cc(C)c(=O)[nH]c4=O)O[C@@H]3COP(O)(=S)O[C@H]3C[C@H](n4cc(C)c(=O)[nH]c4=O)O[C@@H]3COP(O)(=S)O[C@H]3[C@@H](O)[C@H](n4ccc(N)nc4=O)O[C@@H]3CO)O2)c(=O)[nH]c1=O (stereo not given in full) | 48.5 | – | – | – | – | – | – | – | – | – | –
2 | Cc1cn([C@@H]2O[C@]3(CO)CON(C)[C@@H]2[C@@H]3OP(O)(=S)OC[C@]23CON(C)[C@@H]([C@H](n4cc(C)c(=O)[nH]c4=O)O2)[C@@H]3OP(O)(=S)OC[C@H]2O[C@@H](n3cc(C)c(=O)[nH]c3=O)C[C@@H]2OP(O)(=S)OC[C@H]2O[C@@H](n3cnc4c(N)ncnc43)[C@H](O)[C@@H]2OP(O)(=S)OC[C@H]2O[C@@H](n3cnc4c(=O)[nH]c(N)nc43)[C@H](O)[C@@H]2OP(O)(=S)OC[C@H]2O[C@@H](n3ccc(N)nc3=O)[C@H](O)[C@@H]2OP(O)(=S)OC[C@H]2O[C@@H](n3cnc4c(N)ncnc43)[C@H](O)[C@@H]2OP(O)(=S)OC[C@H]2O[C@@H](n3ccc(N)nc3=O)[C@H](O)[C@@H]2OP(O)(=S)OC[C@H]2O[C@@H](n3cc(C)c(=O)[nH]c3=O)C[C@@H]2OP(O)(=S)OC[C@H]2O[C@@H](n3cnc4c(=O)[nH]c(N)nc43)[C@H](O)[C@@H]2OP(O)(=S)OC[C@H]2O[C@@H](n3cnc4c(=O)[nH]c(N)nc43)[C@H](O)[C@@H]2OP(O)(=S)OC[C@H]2O[C@@H](n3ccc(N)nc3=O)[C@H](O)[C@@H]2OP(O)(=S)OC[C@]23CON(C)[C@@H]([C@H](n4cc(C)c(N)nc4=O)O2)[C@@H]3OP(O)(=S)OC[C@]23CON(C)[C@@H]([C@H](n4cc(C)c(=O)[nH]c4=O)O2)[C@@H]3O)c(=O)nc1N (stereo not given in full) | 55.4 | Non-toxic | Non-toxic | Non-toxic | Non-toxic | Dose-dependent effect | 11 | Dose-dependent effect | 3.4 | – | –
3 | CON1C[C@@]2(COP(O)(=S)O[C@H]3[C@H]4ON(OC)C[C@@]3(COP(O)(=S)O[C@H]3[C@@H](O)[C@H](n5ccc(N)nc5=O)O[C@@H]3COP(O)(=S)O[C@H]3[C@@H](O)[C@H](n5cnc6c(=O)[nH]c(N)nc65)O[C@@H]3COP(O)(=S)O[C@H]3[C@@H](O)[C@H](n5cnc6c(=O)[nH]c(N)nc65)O[C@@H]3COP(O)(=S)O[C@H]3C[C@H](n5cc(C)c(=O)[nH]c5=O)O[C@@H]3COP(O)(=S)O[C@H]3[C@@H](O)[C@H](n5ccc(N)nc5=O)O[C@@H]3COP(O)(=S)O[C@H]3[C@@H](O)[C@H](n5cnc6c(N)ncnc65)O[C@@H]3COP(O)(=S)O[C@H]3[C@@H](O)[C@H](n5ccc(N)nc5=O)O[C@@H]3COP(O)(=S)O[C@H]3[C@@H](O)[C@H](n5cnc6c(=O)[nH]c(N)nc65)O[C@@H]3COP(O)(=S)O[C@H]3[C@@H](O)[C@H](n5cnc6c(N)ncnc65)O[C@@H]3COP(O)(=S)O[C@H]3C[C@H](n5cc(C)c(=O)[nH]c5=O)O[C@@H]3COP(O)(=S)O[C@H]3[C@H]5ON(OC)C[C@@]3(COP(O)(=S)O[C@H]3[C@H]6ON(OC)C[C@@]3(CO)O[C@H]6n3cc(C)c(N)nc3=O)O[C@H]5n3cc(C)c(=O)[nH]c3=O)O[C@H]4n3cc(C)c(N)nc3=O)O[C@@H](n3cc(C)c(=O)[nH]c3=O)[C@H](O1)[C@@H]2O (stereo not given in full) | 57.7 | Non-toxic | Non-toxic | Non-toxic | Non-toxic | Dose-dependent effect | 8 | Dose-dependent effect | 3.1 | Toxic | –
4 | COCCO[C@@H]1[C@H](O)[C@@H](COP(O)(=S)O[C@H]2[C@@H](OCCOC)[C@H](n3ccc(N)nc3=O)O[C@@H]2COP(O)(=S)O[C@H]2[C@@H](O)[C@H](n3ccc(N)nc3=O)O[C@@H]2COP(O)(=S)O[C@H]2[C@@H](O)[C@H](n3cnc4c(=O)[nH]c(N)nc43)O[C@@H]2COP(O)(=S)O[C@H]2[C@@H](O)[C@H](n3cnc4c(=O)[nH]c(N)nc43)O[C@@H]2COP(O)(=S)O[C@H]2C[C@H](n3cc(C)c(=O)[nH]c3=O)O[C@@H]2COP(O)(=S)O[C@H]2[C@@H](O)[C@H](n3ccc(N)nc3=O)O[C@@H]2COP(O)(=S)O[C@H]2[C@@H](O)[C@H](n3cnc4c(N)ncnc43)O[C@@H]2COP(O)(=S)O[C@H]2[C@@H](O)[C@H](n3ccc(N)nc3=O)O[C@@H]2COP(O)(=S)O[C@H]2[C@@H](O)[C@H](n3cnc4c(=O)[nH]c(N)nc43)O[C@@H]2COP(O)(=S)O[C@H]2[C@@H](O)[C@H](n3cnc4c(N)ncnc43)O[C@@H]2COP(O)(=S)O[C@H]2C[C@H](n3cc(C)c(=O)[nH]c3=O)O[C@@H]2COP(O)(=S)O[C@H]2[C@@H](OCCOC)[C@H](n3ccc(=O)[nH]c3=O)O[C@@H]2COP(O)(=S)O[C@H]2[C@@H](OCCOC)[C@H](n3ccc(N)nc3=O)O[C@@H]2CO)O[C@H]1n1ccc(=O)[nH]c1=O (stereo not given in full) | 51.3 | – | – | – | – | – | > 45 | Dose-dependent effect | 34.7 | – | –
5 | Cc1cn([C@@H]2O[C@]3(CO)CNO[C@@H]2[C@@H]3OP(O)(=S)OC[C@]23CNO[C@@H]([C@H](n4cc(C)c(=O)[nH]c4=O)O2)[C@@H]3OP(O)(=S)OC[C@H]2O[C@@H](n3cc(C)c(=O)[nH]c3=O)C[C@@H]2OP(O)(=S)OC[C@H]2O[C@@H](n3cnc4c(N)ncnc43)[C@H](O)[C@@H]2OP(O)(=S)OC[C@H]2O[C@@H](n3cnc4c(=O)[nH]c(N)nc43)[C@H](O)[C@@H]2OP(O)(=S)OC[C@H]2O[C@@H](n3ccc(N)nc3=O)[C@H](O)[C@@H]2OP(O)(=S)OC[C@H]2O[C@@H](n3cnc4c(N)ncnc43)[C@H](O)[C@@H]2OP(O)(=S)OC[C@H]2O[C@@H](n3ccc(N)nc3=O)[C@H](O)[C@@H]2OP(O)(=S)OC[C@H]2O[C@@H](n3cc(C)c(=O)[nH]c3=O)C[C@@H]2OP(O)(=S)OC[C@H]2O[C@@H](n3cnc4c(=O)[nH]c(N)nc43)[C@H](O)[C@@H]2OP(O)(=S)OC[C@H]2O[C@@H](n3cnc4c(=O)[nH]c(N)nc43)[C@H](O)[C@@H]2OP(O)(=S)OC[C@H]2O[C@@H](n3ccc(N)nc3=O)[C@H](O)[C@@H]2OP(O)(=S)OC[C@]23CNO[C@@H]([C@H](n4cc(C)c(N)nc4=O)O2)[C@@H]3OP(O)(=S)OC[C@]23CNO[C@@H]([C@H](n4cc(C)c(=O)[nH]c4=O)O2)[C@@H]3O)c(=O)nc1N (stereo not given in full) | 57.7 | – | – | – | – | – | > 37 | Dose-dependent effect | 3.2 | – | inactive
6 | Cc1cn([C@H]2C[C@H](OP(O)(=S)OC[C@H]3O[C@@H](n4cnc5c(=O)[nH]c(N)nc54)[C@H](O)[C@@H]3OP(O)(=S)OC[C@H]3O[C@@H](n4cnc5c(=O)[nH]c(N)nc54)[C@H](O)[C@@H]3OP(O)(=S)OC[C@H]3O[C@@H](n4ccc(N)nc4=O)[C@H](O)[C@@H]3OP(O)(=S)OC[C@]34CO[C@@H]([C@H](n5ccc(N)nc5=O)O3)[C@@H]4OP(O)(=S)OC[C@]34CO[C@@H]([C@H](n5ccc(=O)[nH]c5=O)O3)[C@@H]4O)[C@@H](COP(O)(=S)O[C@H]3[C@@H](O)[C@H](n4ccc(N)nc4=O)O[C@@H]3COP(O)(=S)O[C@H]3[C@@H](O)[C@H](n4cnc5c(N)ncnc54)O[C@@H]3COP(O)(=S)O[C@H]3[C@@H](O)[C@H](n4ccc(N)nc4=O)O[C@@H]3COP(O)(=S)O[C@H]3[C@@H](O)[C@H](n4cnc5c(=O)[nH]c(N)nc54)O[C@@H]3COP(O)(=S)O[C@H]3[C@@H](O)[C@H](n4cnc5c(N)ncnc54)O[C@@H]3COP(O)(=S)O[C@H]3C[C@H](n4cc(C)c(=O)[nH]c4=O)O[C@@H]3COP(O)(=S)O[C@H]3[C@H]4OC[C@@]3(COP(O)(=S)O[C@H]3[C@H]5OC[C@@]3(CO)O[C@H]5n3ccc(N)nc3=O)O[C@H]4n3ccc(=O)[nH]c3=O)O2)c(=O)[nH]c1=O (stereo not given in full) | 58 | – | – | – | – | – | – | – | – | – | –
